The nature of data set [1]: Volume of distribution at steady state in Han Wistar rat at 0.25 mg/kg, iv up to 7 hrs by LC-MS/MS analysis. The data set is classed as ADME, organism-based. Also on record: dose 0.25 mg/kg, route intravenous. The conditions noted are these: in vivo, read-out: Vdss. A digest of the protocol: (§1)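 Han Wistar rats dosed 0.25 mg/kg intravenously; plasma sampled at various times up to 7 h postdose. Clearance expressed as percentage of liver blood flow.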

Data set [2] addresses Cytochrome P450 2D6 (Homo sapiens, UniProt P10635). In words: Inhibition of human CYP2D6 expressed in Escherichia coli. The class given is ADME. A digest of the protocol: (§2)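 Human CYP isoforms expressed in E. coli; IC50 from n = 3. Probe substrates diethoxyfluorescein and 7-benzyloxyquinoline are stated for CYP3A4.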
The nature of data set [3]: Half life in beagle dog at 0.05 mg/kg, iv up to 8 hrs by LC-MS/MS analysis. The data set is classed as ADME, organism-based, Canis lupus familiaris. Also noted: dose 0.05 mg/kg, route intravenous. The settings on record: in vivo. A digest of the protocol: (§3)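 Beagle dogs dosed 0.05 mg/kg intravenously; plasma collected at various time points up to 8 h postdose.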
Data set [4] is described as follows: Volume of distribution at steady state in beagle dog at 0.05 mg/kg, iv up to 8 hrs by LC-MS/MS analysis. The class given is ADME, organism-based, Canis lupus familiaris. Also noted: dose 0.05 mg/kg, route intravenous. The conditions noted are these: in vivo, read-out: Vdss. Summed up:
as §3

Data set [5] deals with Salmonella typhimurium. In words: Genotoxicity in Salmonella typhimurium by Ames assay in presence of rat liver metabolic activation system. The settings on record: salmonella enterica subsp. enterica serovar typhimurium. The class given is toxicity, organism-based. Summed up: (§4)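 Acetate and 4-biphenylsulfonate salts screened in Ames and mouse lymphoma L5178Y assays, with and without a rat liver metabolic activation system.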
(In general: The Ames test uses bacterial strains that need an amino acid and regain growth without it when mutated back.)

The subject of data set [6] is Liver microsome. Description: Clearance in dog liver microsomes. The class given is ADME, Canis lupus familiaris. A digest of the protocol: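 Compound incubated with liver microsomes; in vitro metabolic clearance expressed as (mL/min)/g liver.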
Data set [7] in a line: Ratio of drug uptake from blood to plasma in dog. The data set is classed as ADME, Canis lupus familiaris. Summed up: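 In vitro partitioning of the compound into the cellular fraction of rat, dog and human blood, reported as the blood:plasma ratio.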
The target in data set [8] is Cytochrome P450 2C9 (Homo sapiens, UniProt P11712). Description: Inhibition of human CYP2C9 expressed in Escherichia coli. The class given is ADME. Summed up: as §2
For data set [9], the system named is Rattus norvegicus. In words: Clearance in Han Wistar rat at 0.25 mg/kg, iv up to 7 hrs by LC-MS/MS analysis relative to liver blood flow. The class given is ADME, organism-based. Also noted: dose 0.25 mg/kg, route intravenous. The settings on record: in vivo. Summed up: as §1
Data set [10] in a line: Oral absorption in Han Wistar rat at 2 mg/kg up to 7 hrs by LC-MS/MS analysis. The data set is classed as ADME, organism-based. Also noted: dose 2 mg/kg. The conditions noted are these: in vivo, read-out: Fa. Summed up: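 Rat oral absorption from hepatic portal vein plasma, corrected for systemic circulation levels, after β-glucuronidase treatment of samples (deconjugated HPV model). Expressed as h·ng/mL.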

Data set [11] deals with L5178Y. Description: Genotoxicity against mouse L5178Y cells. The class given is toxicity, cell-based. Summed up:
as §4

Data set [12] addresses Cytochrome P450 3A4 (Homo sapiens, UniProt P08684). In words: Inhibition of human CYP3A4 expressed in Escherichia coli using 7-benzyloxyquinoline as substrate. The class given is ADME. Summed up:
as §2

Data set [13] is described as follows: Plasma protein binding in human. The class given is ADME, cell-free. The settings on record: read-out: PPB (converted).
Data set [14] is described as follows: Binding affinity to guinea pig sigma receptor. Also on record: species or system Cavia porcellus.
Data set [15] concerns Hepatocyte. In words: Drug metabolism in human hepatocytes assessed as metabolite M15 formation at 12.5 uM after 2 hrs by LC-MS/MS analysis. The class given is ADME, cell-based. A digest of the protocol:
(§5)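 Human hepatocytes incubated with substrate at 12.5 μM for 2 h. Products characterized by LC–MS/MS on a C18 column, 5–95% acetonitrile gradient in water with 0.1% formic acid over 8 min. Metabolites numbered by elution order. Abundance is semiquantitative from peak heights (low/medium/high), assuming equal analyte response.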

The target in data set [16] is Beta-2 adrenergic receptor (Homo sapiens, UniProt P07550). In words: Agonist activity at human beta2 adrenoceptor transfected in CHO cells assessed as cyclic AMP accumulation after 45 mins by fluorescence polarization assay. The data set is classed as functional, cell-based. Background: Polarisation of emitted light reports the rotation of a fluorescent probe.
The target in data set [17] is T1, Cytochrome P450 1A2 (Homo sapiens, UniProt P05177).
T1 sequence (P05177 whole entry): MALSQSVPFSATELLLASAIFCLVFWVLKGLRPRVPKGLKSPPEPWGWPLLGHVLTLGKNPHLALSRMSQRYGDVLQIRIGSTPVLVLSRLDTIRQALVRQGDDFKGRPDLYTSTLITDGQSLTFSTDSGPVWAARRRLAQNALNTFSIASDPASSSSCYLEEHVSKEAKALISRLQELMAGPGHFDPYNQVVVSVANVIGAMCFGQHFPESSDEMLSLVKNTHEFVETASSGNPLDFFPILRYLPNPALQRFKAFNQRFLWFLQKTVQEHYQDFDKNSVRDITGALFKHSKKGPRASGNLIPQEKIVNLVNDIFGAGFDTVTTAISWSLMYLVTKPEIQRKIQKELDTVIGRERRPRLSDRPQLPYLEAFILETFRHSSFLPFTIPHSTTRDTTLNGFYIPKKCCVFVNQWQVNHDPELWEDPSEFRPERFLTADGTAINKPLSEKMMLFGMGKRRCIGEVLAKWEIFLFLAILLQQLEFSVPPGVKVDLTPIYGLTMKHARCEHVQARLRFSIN
In words: Inhibition of human CYP1A2 expressed in Escherichia coli. The data set is classed as ADME. Summed up:
as §2

The target of data set [18] is Cytochrome P450 2C19 (Homo sapiens, UniProt P33261). Description: Inhibition of human CYP2C19 expressed in Escherichia coli. The class given is ADME. Summed up:
as §2

Data set [19] relates to Hepatocyte. Description: Drug metabolism in human hepatocytes assessed as metabolite M12 formation at 12.5 uM after 2 hrs by LC-MS/MS analysis. The class given is ADME, cell-based. Summed up:
as §5

Data set [20] relates to Cavia porcellus. In words: Bronchodilatory activity in guinea pig assessed as inhibition of histamine-induced bronchoconstriction administered via nebulization 2 mins prior to histamine challenge relative to salmeterol acetate. The data set is classed as functional. Summed up:
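Conscious guinea pigs (n = 24 per group) in a whole-body plethysmograph; agonist given by 2 min nebulization before challenge with nebulized histamine (10 mM, 1.3 min). Enhanced pause (PenH) was recorded for 15 min as the index of airway obstruction. Potency was expressed as EC90 by nebulizer concentration and compared with salmeterol acetate.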

Chain of Cytochrome P450 3A4 (P08684 whole entry): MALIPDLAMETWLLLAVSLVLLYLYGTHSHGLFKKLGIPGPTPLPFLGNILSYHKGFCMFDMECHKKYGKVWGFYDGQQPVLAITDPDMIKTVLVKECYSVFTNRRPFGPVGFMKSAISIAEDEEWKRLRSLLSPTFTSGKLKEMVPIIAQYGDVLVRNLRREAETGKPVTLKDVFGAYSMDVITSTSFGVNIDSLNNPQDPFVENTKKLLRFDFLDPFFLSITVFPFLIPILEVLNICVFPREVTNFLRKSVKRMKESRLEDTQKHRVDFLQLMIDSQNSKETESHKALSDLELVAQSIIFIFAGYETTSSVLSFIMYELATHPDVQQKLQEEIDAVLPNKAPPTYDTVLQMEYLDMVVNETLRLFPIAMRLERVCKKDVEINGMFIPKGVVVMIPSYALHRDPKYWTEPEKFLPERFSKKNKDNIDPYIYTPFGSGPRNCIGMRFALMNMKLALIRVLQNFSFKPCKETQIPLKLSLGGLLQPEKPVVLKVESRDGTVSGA
Chain of Cytochrome P450 2D6 (P10635 whole entry, canonical isoform): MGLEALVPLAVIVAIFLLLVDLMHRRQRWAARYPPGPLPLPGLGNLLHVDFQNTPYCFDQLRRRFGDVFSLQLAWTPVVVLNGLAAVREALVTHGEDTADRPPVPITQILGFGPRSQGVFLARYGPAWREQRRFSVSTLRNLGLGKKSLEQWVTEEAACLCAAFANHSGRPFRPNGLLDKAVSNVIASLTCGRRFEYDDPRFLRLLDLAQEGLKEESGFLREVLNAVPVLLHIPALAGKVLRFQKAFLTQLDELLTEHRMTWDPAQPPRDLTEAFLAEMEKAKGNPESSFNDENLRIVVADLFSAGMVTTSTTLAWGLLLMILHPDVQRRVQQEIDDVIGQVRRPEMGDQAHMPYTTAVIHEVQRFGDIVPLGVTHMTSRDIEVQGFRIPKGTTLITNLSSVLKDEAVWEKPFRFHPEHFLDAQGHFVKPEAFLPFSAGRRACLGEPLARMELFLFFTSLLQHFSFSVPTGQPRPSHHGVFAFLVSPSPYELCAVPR
Chain of Cytochrome P450 2C9 (P11712 whole entry): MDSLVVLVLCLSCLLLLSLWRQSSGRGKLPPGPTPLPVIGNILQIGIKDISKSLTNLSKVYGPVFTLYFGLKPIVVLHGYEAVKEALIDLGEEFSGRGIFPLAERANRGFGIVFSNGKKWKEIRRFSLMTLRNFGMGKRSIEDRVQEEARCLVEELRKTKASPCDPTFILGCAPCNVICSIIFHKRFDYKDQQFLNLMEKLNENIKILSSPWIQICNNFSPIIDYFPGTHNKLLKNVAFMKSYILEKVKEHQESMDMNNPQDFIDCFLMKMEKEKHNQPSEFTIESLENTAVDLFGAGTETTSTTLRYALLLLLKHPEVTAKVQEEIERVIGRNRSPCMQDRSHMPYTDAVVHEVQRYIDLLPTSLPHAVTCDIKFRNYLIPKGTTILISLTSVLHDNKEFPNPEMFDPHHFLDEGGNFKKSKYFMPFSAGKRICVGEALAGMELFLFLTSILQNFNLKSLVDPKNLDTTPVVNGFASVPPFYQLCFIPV
Chain of Cytochrome P450 2C19 (P33261 whole entry): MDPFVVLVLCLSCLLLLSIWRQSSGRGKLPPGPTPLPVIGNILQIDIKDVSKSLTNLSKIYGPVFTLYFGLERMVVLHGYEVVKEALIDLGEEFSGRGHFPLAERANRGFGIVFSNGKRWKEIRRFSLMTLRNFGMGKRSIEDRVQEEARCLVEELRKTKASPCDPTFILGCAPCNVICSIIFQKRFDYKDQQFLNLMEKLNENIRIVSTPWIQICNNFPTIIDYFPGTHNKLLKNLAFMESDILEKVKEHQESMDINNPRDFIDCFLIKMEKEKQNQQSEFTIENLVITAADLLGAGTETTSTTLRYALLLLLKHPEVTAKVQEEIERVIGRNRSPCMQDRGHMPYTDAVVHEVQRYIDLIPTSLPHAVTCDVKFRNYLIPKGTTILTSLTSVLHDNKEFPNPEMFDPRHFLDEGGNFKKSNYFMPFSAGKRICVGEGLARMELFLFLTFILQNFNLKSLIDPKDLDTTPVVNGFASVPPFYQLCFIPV
Chain of Beta-2 adrenergic receptor (P07550 whole entry): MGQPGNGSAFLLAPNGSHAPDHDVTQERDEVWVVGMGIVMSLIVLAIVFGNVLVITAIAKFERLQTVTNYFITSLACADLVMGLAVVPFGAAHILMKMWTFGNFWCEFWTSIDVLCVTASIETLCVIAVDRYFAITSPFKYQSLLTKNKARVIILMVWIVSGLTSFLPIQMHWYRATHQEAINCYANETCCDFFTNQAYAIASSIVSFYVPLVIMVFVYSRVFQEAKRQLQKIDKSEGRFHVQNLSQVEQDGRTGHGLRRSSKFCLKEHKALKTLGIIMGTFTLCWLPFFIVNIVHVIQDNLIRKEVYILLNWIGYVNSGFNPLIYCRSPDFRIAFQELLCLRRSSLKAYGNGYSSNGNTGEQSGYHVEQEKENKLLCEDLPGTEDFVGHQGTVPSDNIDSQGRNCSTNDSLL

On to `CC(=O)O.O=S(=O)(c1cccc(CCCCOCCCCCCNC[C@H](O)c2ccc(O)c(CO)c2)c1)C1CCCC1`, for which the Vd came to 1.1 L/kg in [1] and 0.1 L/kg in data set [4]. Also, the IC50 in [2] is 6.4 µM; in [8] it was greater than 10 µM; in data set [12], 3.8 µM; in data set [17], greater than 100 µM; in data set [18], greater than 10 µM. Moreover, in data set [3], the half-life is 24 min. For the same compound, the Activity entry in data set [5] and in data set [11] was “Non-toxic” throughout. In data set [6], the CLH was 5 mL/min/g. For the same compound, the blood plasma ratio in data set [7] stood at 0.6. The same compound showed a CL in data set [9] of 62%. For the same compound, in [10], the AUC at 7 h stood at 15.9 ng·h/mL. The fraction unbound in data set [13] is 0.02. Moreover, in [14], the pIC50 amounted to 6.8. The Drug metabolism result in data set [15] and in data set [19] was “Active” each time. In addition, the EC50 in data set [16] is 0.002 µM. Besides, the “fold change (FC)” value in data set [20] amounted to 5.

The IC50 is the point on the concentration scale where inhibition reaches its midpoint. The low end stands for greater potency in that assay, the high end for weaker potency in that assay. As a reminder, the half-life is how long it takes for the measured level to halve. A word on the pIC50: it is the IC50 on a negative log10 scale, so that one unit is a factor of ten. A word on the EC50: it is the midpoint of the concentration-response curve.

The values above are taken from ChEMBL document CHEMBL3124822, “Discovery of a rapidly metabolized, long-acting β(2) adrenergic receptor agonist with a short onset time incorporating a sulfone group suitable for once-daily dosing” (J Med Chem, 2014).
